The subject of data set [1] is Salmonella typhimurium-E. coli. Description: 5-strain bacterial reverse mutation assay.
Data set [2] relates to P. falciparum Dd2. The conditions noted are these: Dd2, same 3xEC50 protocol; cited from earlier work.
Data set [3] deals with P. falciparum 3D7. Briefly: Blood-stage phenotype and development by microscopy. Type of data set: cell-based. The conditions noted are these: 10xEC50, 48 h. In short, it runs like this:
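Giemsa-stained smears were scored by microscopy, at least 200 cells per condition, for stage arrest and morphology. Standard antimalarials served as controls.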

Data set [4] has as its system G6PD-deficient human red blood cells. Type of data set: in vivo, NOD-SCID mice. The settings on record: blood type A- G6PD-deficient human red blood cells.
In data set [5] the test system is P. falciparum NF54 liver-stage parasites. The settings on record: historical data using the same donor; cited from earlier work.
The test system of data set [6] is P. falciparum Dd2. The format is cell-based.
For data set [7], the system named is P. falciparum HB3. Description: In vitro selection of resistant parasites, HB3. The format is cell-based. The settings on record: HB3 strain.
Data set [8] concerns P. falciparum Dd2 and resistant clones. Briefly: microbe, parasite or virus in culture. Type of data set: cell-based. The conditions noted are these: isolates derived from Dd2 and K1.
In data set [9] the target is P. falciparum DHODH (PfDHODH) (Plasmodium falciparum, UniProt Q08210). Type of data set: biochemical. The conditions noted are these: for IC50, P. falciparum DHODH: mean of 3 technical replicates, 95% confidence interval in parentheses.
Sequence of P. falciparum DHODH (PfDHODH) (Q08210 24-569): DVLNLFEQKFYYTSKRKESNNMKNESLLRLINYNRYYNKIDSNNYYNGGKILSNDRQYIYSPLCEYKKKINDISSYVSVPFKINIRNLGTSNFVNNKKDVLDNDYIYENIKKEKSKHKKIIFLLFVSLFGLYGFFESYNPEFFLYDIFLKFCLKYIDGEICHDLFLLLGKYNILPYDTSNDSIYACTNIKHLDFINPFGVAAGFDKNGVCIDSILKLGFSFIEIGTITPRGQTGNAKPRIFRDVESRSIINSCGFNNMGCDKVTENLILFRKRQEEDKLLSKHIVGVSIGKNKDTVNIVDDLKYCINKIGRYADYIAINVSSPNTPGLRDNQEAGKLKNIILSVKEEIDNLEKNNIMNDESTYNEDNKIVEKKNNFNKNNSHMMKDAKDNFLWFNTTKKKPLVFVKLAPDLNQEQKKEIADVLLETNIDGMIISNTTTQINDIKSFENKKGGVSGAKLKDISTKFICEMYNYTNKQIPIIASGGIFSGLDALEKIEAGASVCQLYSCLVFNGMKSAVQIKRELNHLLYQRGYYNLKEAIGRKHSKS
In data set [10] the target is P. vivax DHODH (PvDHODH) (Plasmodium vivax, UniProt A5K1N1). Briefly: DHODH inhibition, DCIP spectrophotometric assay. Type of data set: biochemical. The conditions noted are these: mean of 3 technical replicates, 95% confidence interval in parentheses.
Data set [11] concerns the target human DHODH (Homo sapiens, UniProt Q02127). Briefly: DHODH inhibition, DCIP spectrophotometric assay. Type of data set: biochemical. The conditions noted are these: mean of 3 technical replicates, 95% confidence interval in parentheses.
The target of data set [12] is mouse DHODH (Mus musculus, UniProt O35435). Description: DHODH inhibition, DCIP spectrophotometric assay. The format is biochemical. The settings on record: mean of 3 technical replicates, 95% confidence interval in parentheses.
Sequence of mouse DHODH (O35435 whole entry): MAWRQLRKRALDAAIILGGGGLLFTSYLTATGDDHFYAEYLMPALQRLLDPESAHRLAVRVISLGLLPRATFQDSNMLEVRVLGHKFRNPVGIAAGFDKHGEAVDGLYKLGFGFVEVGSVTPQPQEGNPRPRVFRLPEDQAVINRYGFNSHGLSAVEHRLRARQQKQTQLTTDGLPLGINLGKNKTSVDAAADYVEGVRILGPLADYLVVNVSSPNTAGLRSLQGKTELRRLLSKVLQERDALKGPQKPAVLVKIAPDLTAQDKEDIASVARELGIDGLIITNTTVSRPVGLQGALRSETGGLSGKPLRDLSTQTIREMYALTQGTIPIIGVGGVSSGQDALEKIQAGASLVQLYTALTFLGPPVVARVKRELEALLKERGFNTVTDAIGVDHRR
Data set [13] addresses rat DHODH (Rattus norvegicus, UniProt Q63707). Description: DHODH inhibition, DCIP spectrophotometric assay. Type of data set: biochemical. The conditions noted are these: mean of 3 technical replicates, 95% confidence interval in parentheses.
In data set [14] the target is dog DHODH (Canis lupus familiaris, UniProt A0A8I3MWX2). Briefly: DHODH inhibition, DCIP spectrophotometric assay. The format is biochemical. The settings on record: mean of 3 technical replicates, 95% confidence interval in parentheses.
Sequence of dog DHODH (A0A8I3MWX2 1-406): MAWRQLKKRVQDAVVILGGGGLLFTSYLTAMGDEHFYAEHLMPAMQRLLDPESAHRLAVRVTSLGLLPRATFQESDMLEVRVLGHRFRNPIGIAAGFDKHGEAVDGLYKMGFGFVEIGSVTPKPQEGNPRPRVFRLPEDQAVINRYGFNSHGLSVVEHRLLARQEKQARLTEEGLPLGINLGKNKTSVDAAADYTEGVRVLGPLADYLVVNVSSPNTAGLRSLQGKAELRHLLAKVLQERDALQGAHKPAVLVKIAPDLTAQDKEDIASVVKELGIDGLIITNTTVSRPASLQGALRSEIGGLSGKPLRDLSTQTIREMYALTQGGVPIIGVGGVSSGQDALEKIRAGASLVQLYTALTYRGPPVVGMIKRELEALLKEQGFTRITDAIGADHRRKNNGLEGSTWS
Data set [15] addresses rabbit DHODH (Oryctolagus cuniculus, UniProt G1SWF3). Description: DHODH inhibition, DCIP spectrophotometric assay. The conditions noted are these: mean of 3 technical replicates. The format is biochemical.
Data set [16] relates to P. falciparum 3D7. Briefly: In vitro P. falciparum 3D7 growth inhibition. The format is cell-based. The conditions noted are these: for P. falciparum 3D7 growth inhibition EC50: 0.5% Albumax-II medium, 95% confidence intervals in parenthesis. In outline: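 SYBR-green growth assay on P. falciparum 3D7 and drug-resistant lines, including chloroquine- and pyrimethamine-resistant parasites, cultured in RPMI-1640 with 0.5% Albumax-II. At least triplicate data per concentration. EC50 from the log(inhibitor) vs response variable-slope (four-parameter) fit by nonlinear least squares, reported with 95% confidence intervals of the fit.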

Data set [17] in a line: Metabolite identification and profiling in pooled plasma. Type of data set: in vivo. The conditions noted are these: all species, mass spectrometry peak area ratios, single dose of DSM265. In outline:
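Pooled plasma from single-dose PK studies in mice, rabbits, monkeys and dogs was profiled by mass spectrometry. Metabolites were identified, and the main oxidative metabolite's structure was confirmed by synthesis. Each metabolite's exposure was estimated as a share of parent AUC from peak area ratios.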

This is an account of results in article PMC4539048 (Science translational medicine, 2015).

Structures are written as SMILES. A value given as a limit tells only on which side of the number the result lay.

Sequence of human DHODH (Q02127 whole entry): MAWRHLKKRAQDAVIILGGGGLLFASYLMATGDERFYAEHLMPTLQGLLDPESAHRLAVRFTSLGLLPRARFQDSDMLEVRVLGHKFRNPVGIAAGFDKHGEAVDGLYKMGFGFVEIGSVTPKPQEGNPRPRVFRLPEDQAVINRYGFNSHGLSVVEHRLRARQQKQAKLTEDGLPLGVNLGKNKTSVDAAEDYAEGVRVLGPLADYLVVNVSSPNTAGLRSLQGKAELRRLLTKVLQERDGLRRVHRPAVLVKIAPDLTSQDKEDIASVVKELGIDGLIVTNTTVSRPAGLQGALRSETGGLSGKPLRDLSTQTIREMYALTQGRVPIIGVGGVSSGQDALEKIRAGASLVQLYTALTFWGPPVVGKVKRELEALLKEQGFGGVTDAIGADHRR
Sequence of rat DHODH (Q63707 whole entry): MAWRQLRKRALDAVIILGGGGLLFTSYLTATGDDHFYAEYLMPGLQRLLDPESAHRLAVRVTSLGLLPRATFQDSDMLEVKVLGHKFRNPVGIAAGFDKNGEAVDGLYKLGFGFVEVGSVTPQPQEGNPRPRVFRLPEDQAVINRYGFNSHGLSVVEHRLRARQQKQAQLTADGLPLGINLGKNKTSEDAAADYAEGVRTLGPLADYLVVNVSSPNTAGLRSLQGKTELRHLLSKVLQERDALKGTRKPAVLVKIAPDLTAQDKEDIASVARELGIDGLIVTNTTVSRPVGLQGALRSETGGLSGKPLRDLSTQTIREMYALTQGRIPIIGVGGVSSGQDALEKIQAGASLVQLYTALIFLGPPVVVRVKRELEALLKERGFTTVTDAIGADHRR
Sequence of rabbit DHODH (G1SWF3 1-395): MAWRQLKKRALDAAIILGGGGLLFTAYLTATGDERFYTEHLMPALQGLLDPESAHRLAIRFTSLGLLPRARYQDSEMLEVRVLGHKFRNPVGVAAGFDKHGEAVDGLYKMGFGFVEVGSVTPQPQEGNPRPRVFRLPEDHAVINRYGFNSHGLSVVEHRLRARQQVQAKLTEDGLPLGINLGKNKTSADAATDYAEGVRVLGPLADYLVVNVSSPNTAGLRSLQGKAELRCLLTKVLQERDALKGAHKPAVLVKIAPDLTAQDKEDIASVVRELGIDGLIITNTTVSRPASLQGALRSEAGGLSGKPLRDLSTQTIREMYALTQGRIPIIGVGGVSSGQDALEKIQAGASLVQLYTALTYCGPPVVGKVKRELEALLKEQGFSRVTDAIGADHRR

Regarding `Nc1ccc(S(F)(F)(F)(F)F)cc1` [SF5-aniline], in [1], the “mutagenic activity (Ames test)” value is given as “non-mutagenic”.

Turning to `CCN(CC)CCCC(C)Nc1ccnc2cc(Cl)ccc12` (centres unmarked) [chloroquine], the “minimum inoculum for resistance (MIR)” value in data set [2] is 10^8.

As for `CCc1nc(N)nc(N)c1-c1ccc(Cl)cc1` [pyrimethamine], the “blood-stage phenotype after treatment” value in data set [3] is reported as “arrested as mature trophozoites”.

Consider `COc1cc(NC(C)CCCN)c2ncccc2c1` (centres unmarked) [primaquine], for which, in data set [4], the hemolytic toxicity result was “substantial loss in human RBCs”. Moreover, in [5], the “EC50 on hepatocyte infection rate (EEF count)” value was 0.20 (0.059 – 0.71) μg/mL and the “Liver-stage schizont EC50 (EEF diameter/size)” value was 0.15 µg/mL.

For `O=C1C(O)=C([C@H]2CC[C@H](c3ccc(Cl)cc3)CC2)C(=O)c2ccccc21` [atovaquone], the “drug concentration required to suppress emergence of resistant parasites” value in data set [6] (Dd2, inoculum 2×10^7 parasites) amounted to 33 xEC50. In addition, in data set [6] (parasites selected with the same drug), the “EC50 increase of resistant Dd2 parasites over wild-type” value is on record as 10 fold. Further, the “outcome of resistance selection” value in [7] is “resistant HB3 parasites could be obtained”. Further, the “sensitivity of DSM265-resistant isolates to the drug” value in [8] is “fully sensitive”.

In the case of `C[C@@H]1CC[C@H]2[C@@H](C)C(=O)O[C@@H]3O[C@@]4(C)CC[C@@H]1[C@]32OO4` [artemisinin], in data set [3], the “blood-stage phenotype after treatment” value is given as “pyknotic”. Further, the “sensitivity of DSM265-resistant isolates to the drug” value in data set [8] is on record as “fully sensitive”.

As to `CC(F)(F)c1nc2nc(CO)cc(Nc3ccc(S(F)(F)(F)(F)F)cc3)n2n1` [DSM450, (2-(1,1-difluoroethyl)-7-((4-(pentafluoro-l^6-sulfanyl)phenyl)amino)-[1,2,4]triazolo[1,5-a]pyrimidin-5-yl)methanol], in [9], the “fold less potent than DSM265 as a PfDHODH inhibitor” value was found to be 3 fold and the “IC50, P. falciparum DHODH” value was 0.032 (0.026 – 0.040) μg/mL. In addition, the “IC50, P. vivax DHODH” value in data set [10] was 0.11 (0.081 – 0.15) μg/mL. Also, the “IC50, Human DHODH” value in data set [11] is above 43 µg/mL. Besides, in [12], the “IC50, Mouse DHODH” value is 4.5 (3.1 – 6.9) μg/mL. Also, the “IC50, Rat DHODH” value in data set [13] is 1.6 (1.2 – 2.0) μg/mL. In data set [14], the “IC50, Dog DHODH” value was 25 (21 – 29) μg/mL. Besides, the “IC50, Rabbit DHODH” value in data set [15] was above 43 µg/mL. In addition, in data set [16], the “fold less active than DSM265 against P. falciparum 3D7 parasites” value stood at 43 fold and the “P. falciparum 3D7 growth inhibition EC50” value is on record as 0.079 (0.042 – 0.15) μg/mL. In [17], the “plasma metabolite exposure as share of the parent AUC” value was 4–27%.

Turning to `Cc1cc(Nc2ccc(S(F)(F)(F)(F)F)c(F)c2)n2nc(C(C)(F)F)nc2n1` [DSM430, 2-(1,1-difluoroethyl)-N-(3-fluoro-4-(pentafluoro-l^6-sulfanyl)phenyl)-5-methyl-[1,2,4]triazolo[1,5-a]pyrimidin-7-amine], the “IC50, P. falciparum DHODH” value in [9] is reported as 0.010 (0.0079 – 0.014) μg/mL. Further, the “IC50, Human DHODH” value in data set [11] is listed as 3.7 (2.6 – 4.8) μg/mL. Further, the “IC50, Mouse DHODH” value in data set [12] was 0.10 (0.082 – 0.12) μg/mL. Moreover, the “IC50, Rat DHODH” value in [13] is 0.082 (0.069 – 0.099) μg/mL. Besides, the “IC50, Dog DHODH” value in [14] is reported as 0.56 (0.48 – 0.65) μg/mL. For the same compound, in [16], the “P. falciparum 3D7 growth inhibition EC50” value was 0.0002 (0.00011 – 0.00056) μg/mL.
